Results gathered from unrelated publications.
Target: Phosphatidylinositol 3-kinase C2 domain-containing subunit gamma (PIK3C2G, Homo sapiens, UniProt O75747)

O=C(CSc1nc2nccnc2c(=O)n1CCc1ccccc1)Nc1nccs1 — inhibition (enzyme activity; inhibitor; 10 µM): 76%
CO[C@H]1CC[C@H](CNc2ccc(S(=O)(=O)NC(=O)c3ccc(N4CCN(CC5=C(c6ccc(Cl)cc6)CC(C)(C)CC5)CC4)cc3Oc3cnc4[nH]ccc4c3)cc2[N+](=O)[O-])CC1 — remaining binding (cell-free assay; competition with immobilised ligand; 1 µM): 72%
Cc1cnc(NC2CCOCC2)nc1-n1cnc(C(=O)NC(CN)c2cc(F)cc(Cl)c2)c1 (stereo not shown) — remaining activity (enzyme activity; inhibitor; radiometric; 1 µM): 100%
CS(=O)(=O)Nc1cccc(-c2csc(NC(=O)CSc3nc4nccnc4c(=O)n3CCc3ccccc3)n2)c1 — inhibition (enzyme activity; inhibitor; 10 µM): 16%
CN(C)CC#Cc1ccc(OCCCc2sc(N3CCc4cccc(C(=O)Nc5nc6ccccc6s5)c4C3)nc2C(=O)O)c(F)c1 — remaining binding (cell-free assay; competition with immobilised ligand; 1 µM): 100%
Cc1ccc(NC(=O)c2ccc(C)c(C(F)(F)F)c2)cc1C#Cc1nn(C2CCC(O)CC2)c2ncnc(N)c12 (stereo not shown) — remaining signal (cell-free assay; 10 µM): 98%
Cc1cc(NC(=O)c2cccc3cc(-c4cccc5[nH]nc(N)c45)ccc23)ccc1F — activity vs control (enzyme activity; inhibitor; 0.1 µM): 103%
Nc1ncnc2occ(-c3ccc(NC(=O)Nc4cc(C(F)(F)F)ccc4F)cc3)c12 — remaining signal (cell-free assay; 20 µM): 93%
C=CC(=O)Nc1cc(Nc2nccc(Nc3cc(Cl)c(F)cc3C(C)(C)O)n2)c(OC)cc1N1CC[C@@H](N(C)C)C1 — inhibition (enzyme activity; inhibitor; 1 µM): -3%
COc1cc(Cl)c(C(=O)N[C@@H](CN[C@H]2CC[C@@H](N)CC2)Cc2ccc(C#N)cc2)cc1-c1ccc(CN[C@H](C)c2ccc(C)cc2)o1 — remaining activity (enzyme activity; inhibitor; 1 µM): 96%
Cc1ccc(C(=O)Nc2ccc(CN3CCN(C)CC3)c(C(F)(F)F)c2)cc1C#Cc1cnc2cccnn12 — remaining signal (cell-free assay; 23.5 nM): 85%
CN1CC(Oc2cnc(C#N)cc2-c2ccn3nc(NC(=O)C4CC4)cc3c2)C1 — inhibition (enzyme activity; inhibitor; 1 µM): -6%
Cc1ccc(C(=O)NCc2ccsc2)cc1C#Cc1cn(C(C)C)c2ncnc(N)c12 — activity vs control (enzyme activity; inhibitor; 1 µM): 86%
